Experimental data reported in ChEMBL document CHEMBL1157676, “Carboxymethylated-kappa-casein: a convenient tool for the identification of polyphenolic inhibitors of amyloid fibril formation” (Bioorg Med Chem, 2010).
Activity calls are given as the source filed them. The rule behind the calls is not given here.

Key:
[1] = Inhibition of reduced carboxymethylated kappa-casein fibril formation at 50 ug/mL measured every 5 mins after 1000 mins by thioflavin T staining-based binding assay
Procedure, shortened: (§1)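 RCM-κ-CN (0.5 mg/mL final) in 50 mM sodium phosphate pH 7.2 with 10 µM ThT and test compound (final DMSO ≤1%), incubated at 37 °C unshaken in sealed plates. Fluorescence (ex 440/em 490 nm) was read every 5 min for 1000 min. %FFi = 100×(ΔFc−ΔFs)/ΔFc versus a 1% DMSO control. Duplicates.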

[2] = Inhibition of reduced carboxymethylated kappa-casein fibril formation measured every 5 mins after 1000 mins by thioflavin T staining-based binding assay
Procedure, shortened: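 RCM-κ-CN fibrillation (0.5 mg/mL) at 37 °C, pH 7.2 phosphate (50 mM), 10 µM ThT, no shaking. ThT fluorescence 440/490 nm was read every 5 min over 1000 min. Duplicate samples. The positive control IC50 is the mean of four batches.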

[3] = Inhibition of reduced carboxymethylated kappa-casein fibril formation at 5 ug/mL measured every 5 mins after 1000 mins by thioflavin T staining-based binding assay; procedure, shortened: as §1
[4] = Inhibition of reduced carboxymethylated kappa-casein fibril formation assessed as formation of shorter and stunted fibrils by transmission electron microscopy
[5] = Inhibition of reduced carboxymethylated kappa-casein fibril formation at 100 ug/mL measured every 5 mins after 1000 mins by thioflavin T staining-based binding assay; procedure, shortened: as §1
[6] = Inhibition of beta amyloid (1 to 42) fibril formation by thioflavin T staining-based binding assay
[7] = Inhibition of beta amyloid (1 to 40) fibril formation by thioflavin T staining-based binding assay
[8] = Inhibition of reduced carboxymethylated kappa-casein fibril formation at 17 ug/mL measured every 5 mins after 1000 mins by thioflavin T staining-based binding assay; procedure, shortened: as §1
[9] = Inhibition of beta amyloid (1 to 40) fibril formation after 24 hrs by fluorimetry
[10] = Inhibition of beta amyloid (1 to 42) fibril formation
[11] = Inhibition of beta amyloid (1 to 40) fibril formation
[12] = Inhibition of beta amyloid (1 to 42) fibril formation at 50 ug/mL by thioflavin T staining-based binding assay
[13] = Selectivity ratio of IC50 for reduced carboxymethylated kappa-casein fibril formation to IC50 for beta amyloid (1 to 40) fibril formation
[14] = Selectivity ratio of IC50 for reduced carboxymethylated kappa-casein fibril formation to IC50 for beta amyloid (1 to 42) fibril formation
[15] = Inhibition of reduced carboxymethylated kappa-casein fibril formation at 12.5 ug/mL measured every 5 mins after 1000 mins by thioflavin T staining-based binding assay; procedure, shortened: as §1

Compound | inhibition [1] [%] | IC50 [2] [nM] | inhibition [4] | IC50 [6] [nM] | IC50 [7] [nM] | also measured
CO/C(=C\c1ccc(OC)c(OC)c1)C(=O)c1c(O)cc(OC)cc1OC | 35 |  |  |  |  | 
O=c1c(O)c(-c2cc(O)c(O)c(O)c2)oc2cc(O)ccc12 [ROBINETIN] |  | 13900 | Active |  |  | inhibition [3]: 89%
CC(=O)Oc1cc(OC(C)=O)c2c(=O)c(OC(C)=O)c(-c3ccc(OC(C)=O)c(OC(C)=O)c3)oc2c1 | 90 | 6800 | Active |  |  | 
Oc1ccc([C@H]2Oc3cc(O)cc(O)c3C[C@H]2O)cc1 |  |  |  |  |  | inhibition [5]: 17%
O=c1c(O)c(-c2ccc(O)cc2)oc2cc(O)ccc12 |  |  |  |  |  | inhibition [3]: 0%
COc1ccc(-c2coc3cc(O)cc(O)c3c2=O)cc1 |  |  |  |  |  | inhibition [3]: 0%
O=c1c(O)c(-c2cc(O)c(O)c(O)c2)oc2cc(O)cc(O)c12 [MYRICETIN] |  |  | Active | 400 | 290 | inhibition [8]: 92%; IC50 [9]: 900 nM; IC50 [10]: 340 nM; IC50 ([11]; read-out: IC50): 200 nM
O=c1c(-c2ccc(O)cc2)coc2cc(O)ccc12 [DAIDZEIN] | 25 |  |  |  |  | IC50 [11]: Active
O=C1c2c(O)cc(O)cc2O[C@H](c2ccc(O)c(O)c2)[C@H]1O [(+)-TAXIFOLIN] | 84 | 40100 |  |  |  | inhibition [12]: 57%
O=c1c(O)c(-c2ccc(O)cc2O)oc2cc(O)cc(O)c12 [MORIN] | 99 | 49500 |  | 670 | 240 | Ratio IC50 [13]: 206; Ratio IC50 [14]: 74; inhibition [12]: 94%
Oc1cc(O)c2c(c1)O[C@H](c1ccc(O)c(O)c1)[C@H](O)C2 [(-)-EPICATECHIN] | 7 |  |  | 5600 | 2800 | 
Oc1cc(O)c2c(c1)O[C@H](c1ccc(O)c(O)c1)[C@@H](O)C2 [CIANIDANOL] | 0 |  |  | 5300 | 2900 | 
O=C(O[C@@H]1Cc2c(O)cc(O)cc2O[C@@H]1c1cc(O)c(O)c(O)c1)c1cc(O)c(O)c(O)c1 [EPIGALOCATECHIN GALLATE] | 100 | 3700 |  |  |  | Ratio IC50 [13]: 20; Ratio IC50 [14]: 10; IC50 ([11]; read-out: IC50): 180 nM; inhibition [12]: 100%
COc1ccc(-c2coc3cc(O)ccc3c2=O)cc1O [CALYCOSIN] |  |  |  |  |  | inhibition [3]: 1%; IC50 [11]: Not Active
O=c1c(O)c(-c2ccc(O)c(O)c2)oc2cc(O)cc(O)c12 [QUERCETIN] | 84 | 13600 | Active | 720 | 240 | Ratio IC50 [13]: 20; Ratio IC50 [14]: 10; inhibition [12]: 95%
O=c1c(O)c(-c2ccccc2)oc2cc(O)cc(O)c12 [GALANGIN] | 68 | 61000 | Active |  |  | IC50 [11]: Not Active
O=c1c(-c2ccc(O)cc2)coc2cc(O)cc(O)c12 [GENISTEIN] | 95 | 190000 |  |  |  | IC50 [11]: Active; inhibition [12]: 43%
O=c1c(O)c(-c2ccc(O)cc2)oc2cc(O)cc(O)c12 [KAEMPFEROL] | 86 | 33000 | Active | 3200 | 1700 | Ratio IC50 [13]: 20; Ratio IC50 [14]: 10
COc1ccc2c(=O)c(O)c(-c3cc(OC)c(OC)cc3CO)oc2c1 |  |  |  |  |  | inhibition [15]: 0%
